Tn6 DDE FP – inhibitors of Tn6 peptide binding to human fibrin DD(E). P02675. Fibrin DD(E) TRITC-Tn6 fluorescence polarization displacement. inhibition, % at 8.3 µM. 370,000 compounds, 0.21% hits. AID 720509;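 active means inhibition above a per-campaign cutoff: mean of compounds within control limits plus 3 SD, cut at about 15% in these data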;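 further: 0% = median of all compound wells on the plate and 100% = blocking peptide control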
C-LANA FP – inhibitors of KSHV LANA C-terminal domain DNA binding. inhibition, % at 9 µM. MBP-C-LANA/FAM-LBS DNA binding, fluorescence polarization. 340,000 compounds, 0.078% hits. AID 504423;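 active means highest replicate inhibition at or above 60% at 9 µM, even if other replicates fall short; inactive means all replicates below 60% inhibition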;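 further: 0% = neutral control wells and 100% = 4 µM acridine orange control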
Rtt109 Vps75 – inhibitors of Candida albicans Rtt109/Vps75 histone acetyltransferase; Q5AAJ8; purified Rtt109/Vps75, ThioGlo CoA-SH fluorescence, 4 h; inhibition, % at 34.9 µM; 330,000 compounds, 0.16% hits; AID 540336;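 active means inhibition of at least 50% in every replicate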
Keap1 Nrf2 FP – disrupts human Keap1 binding to Nrf2 peptide. Q14145. Keap1 Kelch-Nrf2 peptide fluorescence polarization, 1536-well. inhibition, % at 9.4 µM. 340,000 compounds, 0.15% hits. AID 504523; in the data active means inhibition above about 12%;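 further: human Keap1 Kelch domain with fluorescein labeled Nrf2 9mer peptide probe; 0% = neutral control wells and 100% = peptide positive control; higher means more block of Keap1 binding to Nrf2 peptide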
Target sequence (Q14145 whole entry, looked up, the tested form may be a part): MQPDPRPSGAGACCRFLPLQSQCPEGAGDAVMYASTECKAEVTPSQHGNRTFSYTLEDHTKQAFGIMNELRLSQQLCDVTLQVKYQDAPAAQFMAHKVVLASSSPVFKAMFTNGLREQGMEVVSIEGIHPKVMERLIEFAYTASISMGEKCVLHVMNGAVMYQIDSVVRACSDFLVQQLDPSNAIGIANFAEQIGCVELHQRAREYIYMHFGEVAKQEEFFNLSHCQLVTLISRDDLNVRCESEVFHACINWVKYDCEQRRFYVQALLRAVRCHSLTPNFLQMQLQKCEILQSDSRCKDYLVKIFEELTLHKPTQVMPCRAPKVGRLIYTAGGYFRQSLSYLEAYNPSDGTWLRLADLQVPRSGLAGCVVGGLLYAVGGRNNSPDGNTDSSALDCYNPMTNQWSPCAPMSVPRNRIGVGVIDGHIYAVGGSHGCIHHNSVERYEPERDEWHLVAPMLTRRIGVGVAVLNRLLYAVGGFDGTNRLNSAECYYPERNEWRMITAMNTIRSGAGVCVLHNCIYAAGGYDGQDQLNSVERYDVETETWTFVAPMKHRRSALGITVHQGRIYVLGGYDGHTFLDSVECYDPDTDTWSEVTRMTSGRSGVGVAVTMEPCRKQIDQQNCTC
Tn7 DDE FP – disrupts Tn7 cyclic peptide binding to fibrin D-Dimer-E complex | P02675 | FP displacement of FITC-Tn7 peptide from fibrin DD(E); 0% = median of compound wells per plate | inhibition, % at 8.3 µM | 370,000 compounds, 0.13% hits;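 active means inhibition above the mean of compounds falling within the control limits plus 3 SD of them, cut at about 14% in these data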;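 further: 0% = plate median of compound wells and 100% = 10 µM Aha-Tn7 peptide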
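assay system = human clot-derived fibrin DD(E) complex | quantity = Fibrin-DD(E) at 2 µM final | timing = 10 min preincubation, 3 h with tracer, room temperature | signal = fluorescence polarization | measure = percent inhibition | benchmarks = high control wells with 10 µM unlabelled Aha-Tn7 peptide (full inhibition) | replicates = singlicate testing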
DDE Tn7 confirm – DD(E)-Tn7 binding inhibition, FP confirmation; shares compounds with Tn7 DDE FP; FP displacement of TRITC-Tn7 peptide from DD(E); 0% set at plate's compound-well median; inhibition, % at 8.3 µM; 460 compounds, 5% hits; AID 720628;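 active means inhibition above the campaign cutoff, the mean of compounds within control limits plus 3 SD, cut at about 14% in these data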;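 further: 100% = median FP of high control wells holding Aha-Tn7 inhibitor peptide; displacers lower polarization since freed probe rises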
Tn7 DDE ctr – counter-screen hit for Tn7 peptide-fibrin DD(E) binding disruption; inhibition, % at 8.3 µM; AID 720633; shares compounds with Tn7 DDE FP; TRITC-Tn7 probe displacement, fluorescence polarization; 460 compounds, 3% hits;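 active means inhibition above the cutoff, the mean of compounds lying between the control bounds plus 3 SD of those compounds, cut at about 17% in these data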;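 further: 0% = median of compound sample wells and 100% = excess unlabeled Aha-Tn7 peptide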
An asterisk follows results filed as active; nt = no result given. Compounds with a hit are over-represented: about 0.6% of the library has one in this group of screens.

SMILES	Tn6 DDE FP	C-LANA FP	Rtt109 Vps75	Keap1 Nrf2 FP	Tn7 DDE FP	DDE Tn7 confirm	Tn7 DDE ctr
CCCCNC(=O)C[C@H]1C(=O)N(CCCOC)C2=CCCCC[C@]21C(=O)OC	2	nt	nt	nt	4	nt	nt
COc1ccccc1OCC(=O)N1CCN(c2ccccc2OC)CC1	-6	0	-45	-6	19*	-3	-7
COC(=O)c1cc(-c2ccc(C)c(C)c2)c(=O)n2c1CCC2	5	nt	nt	nt	0	nt	nt
CC(C)NC(=O)N[C@@H]1C[C@@H]2O[C@@H](CO)CC[C@@H]2O[C@@H]1CCc1ccc(-c2ccccc2F)cc1	3	nt	nt	nt	6	nt	nt
CC[C@H]1OC(=O)[C@H](C)[C@@H](O[C@H]2C[C@@](C)(OC)[C@@H](O)[C@H](C)O2)C(C)[C@@H](O[C@@H]2O[C@H](C)C[C@H](N(C)C)[C@H]2O)[C@](C)(O)C[C@@H](C)CN(C)[C@H](C)[C@@H](O)[C@]1(C)O (stereo partly specified)	9	nt	nt	nt	14*	5	5
Cc1cc(-c2ccc(C(C)C)c(S(=O)(=O)Nc3ccccn3)c2)on1	10	-2	2	0	18*	-2	-7
COC(=O)C(C(C)C)N(Cc1cc(OC)cc(OC)c1)S(=O)(=O)CCl (stereo unspecified)	1	1	4	-1	15*	0	-4
CCOC(=O)CSc1nnc(-c2cc(OC)c(OC)c(OC)c2)o1	6	-1	-6	-4	-3	nt	nt
O=C(COc1ccc2ccccc2c1)NCCNC(=O)COc1ccc2ccccc2c1	6	0	-1	-3	0	nt	nt
COc1ccc(Cl)cc1-c1nc(SCC(=O)NC2CCCC2)n[nH]1	7	1	2	-5	3	nt	nt
CC(C)C(=O)N[C@@H]1c2ccccc2CC[C@@H]1OCc1ccccc1	5	-2	1	-4	14*	0	-4
COc1ccc([C@@H]2C[C@@H](c3ccccc3)Oc3c(C)ccc(C(C)C)c32)cc1	-4	nt	nt	nt	14*	10	7
CC(=O)OC12CCCN(C1)/C(=C/c1ccc(Cl)cc1)C2 (stereo unspecified)	-6	nt	nt	nt	0	nt	nt
NS(=O)(=O)c1ccc(NC(=O)CSc2nc3ccccc3c(=O)n2Cc2ccncc2)cc1	7	0	3	-1	-6	nt	nt
CCOc1ccc(CCNC(=O)C2CCCCC2)cc1OCC	3	nt	nt	nt	4	nt	nt
OCCOCCn1c(C(CO)Nc2nc(-c3ccccc3Br)cs2)nc2ccccc21 (stereo unspecified)	4	-1	-8	-1	14*	4	5
Cc1cccc(NC(=O)CSc2nnnn2-c2ccc3c(c2)OCCO3)n1	-6	-2	-4	-3	15*	1	1
COc1ccccc1CN1C[C@@H]2C[C@@H](c3ccccc3C)N3CCC[C@@]23C1=O	4	0	4	-1	16*	-2	-4
CC1CCN(CC(O)COCCC23CC4CC(CC(C4)C2)C3)CC1 (stereo unspecified)	2	-1	4	-6	15*	4	-7
CC1(C)CC(=O)C2=C(C1)Nc1ccccc1NC2c1ccccc1F (stereo unspecified)	-2	7	-7	-1	7	nt	nt
CN(C)S(=O)(=O)c1ccc(C(=O)NCC(=O)N/N=C/c2cccs2)cc1	9	0	-2	3	15*	-2	-3
Cn1cccc1C(=O)OCC(=O)NCc1ccc2c(c1)OCO2	-3	0	0	0	21*	4	3
CC1CCCCN1C(=O)COC(=O)Cc1c[nH]c2ccccc12 (stereo unspecified)	4	-3	6	5	15*	2	0
CCCCCCCCN1C(=O)[C@@H](CC(=O)NCCc2ccccc2OC)C[C@@]2(C(=O)OC)C1=C[C@H](COCc1ccccc1)O[C@@H]2C	0	nt	nt	nt	3	nt	nt
CC(C)(CNc1ccc([N+](=O)[O-])cc1C#N)N1CCOCC1	2	-1	2	-6	15*	5	2
SMILES	Tn6 DDE FP	C-LANA FP	Rtt109 Vps75	Keap1 Nrf2 FP	Tn7 DDE FP	DDE Tn7 confirm	Tn7 DDE ctr
COc1ccc(-c2cn(CCCOCc3ccccc3)nn2)cc1	-3	2	-2	-3	-6	nt	nt
COc1ccc(S[C@]2(C(=O)N(C)C)CC(=O)N(C(=O)/C=C/c3ccccc3)[C@@H]2c2ccc(OC)cc2)cc1	-9	nt	nt	nt	-2	nt	nt
Cc1ccc(-c2[nH]nc(N)c2N=Nc2ccccc2C)cc1	-5	0	-4	-1	-3	nt	nt
Cc1ccc(-n2c(SCC(=O)c3ccc4c(c3)OCO4)nc3ccccc3c2=O)cc1	6	nt	nt	nt	3	nt	nt
Cc1ccc2c(c1)-c1c(cnn1CC(=O)NCCc1ccc(Cl)cc1)CO2	-3	nt	nt	nt	8	nt	nt
CCOc1ccc(NS(=O)(=O)c2ccc(NC(=S)NC(=O)CC(C)C)cc2)cc1	-2	10	21	-5	-2	nt	nt
N/C(=N\OC(=O)Cc1ccc(-c2ccccc2)cc1)c1cccc([N+](=O)[O-])c1	5	1	28	-4	14*	8	5
COC(=O)C1CN(C2CCCC2)CCS(=O)(=O)N1Cc1ccccc1 (stereo unspecified)	0	nt	nt	nt	16*	-2	-5
N#CC1=C(N)Oc2n[nH]c(-c3ccc(F)cc3)c2C1c1cccc(OC(=O)N2CCOCC2)c1 (stereo unspecified)	7	-1	7	-1	15*	5	-3
CSCCCNC(=O)c1oc(=O)c2ccccc2c1-c1ccc(C)cc1	7	nt	nt	nt	15*	-2	-3
Cc1nc2[nH]c(=S)[nH]c(=O)c2nc1C	-2	2	-3	-2	-5	nt	nt
CCOC(=O)c1cccc(NC(=O)CN(C)S(=O)(=O)c2ccc(C)c(C)c2)c1	1	nt	nt	nt	-2	nt	nt
Cc1cc2nc(C(C)(C)C)cc(N)n2n1	-11	-1	0	-2	2	nt	nt
COc1ccc(/C=N/N2CCN(c3ccc(Cl)cc3)CC2)cc1O	2	-1	1	-9	15*	2	-1
CCC1(C)NC(=O)N(CC(=O)N2N=C(c3ccccc3)CC2c2ccc(OC)cc2)C1=O (stereo unspecified)	3	-1	30	4	17*	-4	-9
O=C(NC(=S)NC1CCSC1=O)c1ccccc1Cl (stereo unspecified)	-2	-2	-1	-2	15*	4	1

Screens deposited in PubChem BioAssay by several laboratories.
